SENP6 block: SENP6 protease inhibition; Recombinant SENP6 catalytic domain, aminoluciferin luminescence; hit rate 1.8% among 330,000; inhibition, % at 10 µM; Q9GZR1; AID 2599;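 active = inhibition above about 50% at the single tested dose, limit read from the data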;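 note: plate controls were DMSO wells with enzyme for no effect and DMSO wells lacking enzyme for full effect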
Target sequence (Q9GZR1 628-1112 limits assumed): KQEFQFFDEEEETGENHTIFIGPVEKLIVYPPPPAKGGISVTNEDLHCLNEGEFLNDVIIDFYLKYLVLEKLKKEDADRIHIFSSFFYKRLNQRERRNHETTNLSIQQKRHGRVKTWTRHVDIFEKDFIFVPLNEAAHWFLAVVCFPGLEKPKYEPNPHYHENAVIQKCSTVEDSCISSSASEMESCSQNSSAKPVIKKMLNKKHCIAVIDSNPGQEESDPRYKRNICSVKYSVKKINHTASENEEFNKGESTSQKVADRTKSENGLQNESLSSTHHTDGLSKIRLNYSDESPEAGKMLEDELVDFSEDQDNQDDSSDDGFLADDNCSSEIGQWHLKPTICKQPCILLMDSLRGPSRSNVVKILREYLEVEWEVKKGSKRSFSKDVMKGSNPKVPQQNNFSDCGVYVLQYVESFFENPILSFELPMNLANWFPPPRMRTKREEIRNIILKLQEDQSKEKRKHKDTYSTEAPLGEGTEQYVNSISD
SENP8 block-1: blocks human SENP8 cleavage of Nedd8 substrate | inhibition, % at 20 µM | Q96LD8 | recombinant SENP8, Nedd8 substrate fluorescence | hit rate 0.64% among 360,000; in the data active = inhibition mostly above about 40%, no sharp cut-off; inactive = mostly below about 27%
SENP7 inh: inhibitors of human SENP7 protease; Q9BQF6; recombinant SENP7, Z-RLRGG-aminoluciferin luminescence, 40 min; inhibition, % at 5 µM; hit rate 1.5% among 330,000;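 active = inhibition above about 50% at the single test dose, limit read from the data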;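 note: plate controls were DMSO with enzyme for no effect and no enzyme buffer wells for full effect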
SENP1 inh: blocks the human SENP1 SUMO protease catalytic domain; hit rate 0.21% among 360,000; Q9P0U3; inhibition, % at 10 µM; recombinant SENP1 catalytic domain, CyPet-SUMO1-YPet FRET cleavage; AID 624204;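 active = inhibition at least 30% at 10 µM, raw YFP signal under a set limit, fluorescence ratio 0.5 to 1.5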;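 note: 0% = enzyme with DMSO and 100% = no enzyme wells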
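Assay system – human recombinant His6-tagged SENP1 catalytic domain enzyme · Input – SENP1 enzyme, 20 pM final · Buffer or medium – Tris pH 8 buffer plus EDTA, NaCl, BME, BSA, NP40, catalase · Schedule – 50 min reaction at room temperature · Technique – FRET read of cyan and yellow fluorescence · Control set – no-enzyme wells low, DMSO-plus-enzyme wells high control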
SENP8 block-2: inhibitors of human SENP8 protease; Q96LD8; purified SENP8, Z-RLRGG-aminoluciferin cleavage, luminescence; inhibition, % at 10 µM; hit rate 1.2% among 330,000; in the data active = inhibition above about 50%
Platelet DG rel: platelet dense granule release activity. AID 1663. inhibition, %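 (compounds screened at 7.5 µM in platelet-rich plasma)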. human platelet-rich plasma, SFLLRN dense granule ATP release, luminescence. hit rate 0.22% among 300,000;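 active = mean replicate score, as percent of positive control, at or above 50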
SENP8 conf: human SENP8 inhibition, confirmed; inhibition, % at 12.5 µM; hit rate 40% among 6,200; shares compounds with SENP7 inh; Recombinant SENP8, Z-RLRGG-aminoluciferin luminescence, 60 min;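 active = mean inhibition across replicates above about 50%, limit read from the data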
SENP6 confirm: confirmation of human SENP6 protease inhibitors | shares compounds with SENP7 inh | recombinant SENP6, Z-RLRGG-aminoluciferin luminescence | inhibition, % at 12.5 µM | hit rate 58% among 6,200
SENP7 confirm: human SENP7 inhibition, confirmed. hit rate 69% among 6,200. shares compounds with SENP7 inh. AID 488917. recombinant SENP7, Z-RLRGG-aminoluciferin luminescence, 40 min. inhibition, % at 12.5 µM
Casp3 SENP sel: inhibits human caspase-3 in SENP selectivity test | shares compounds with SENP7 inh | purified caspase-3, Z-DEVD-aminoluciferin luminescence, 60 min | inhibition, % at 12.5 µM | hit rate 60% among 6,200;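 active = mean inhibition above about 50%, limit read from the data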;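 note: plate controls were enzyme with DMSO for no effect and wells without caspase-3 for full effect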
SENP luc ctr: interferes with luciferase luminescence in SENP counter-screen | shares compounds with SENP7 inh | Pre-incubated SENP8/Z-RLRGG-aminoluciferin, luciferase luminescence interference | inhibition, % at 12.5 µM | hit rate 39% among 6,200 | AID 488919;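 active = mean inhibition above about 50% when retested at one dose, limit read from the data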;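 note: plate controls were DMSO wells with completed reaction for no effect and substrate without enzyme for full effect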
Active calls of the source: *; . = no result given. In the library only some 2.6% were active in any assay of this set; here they are far more common.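 Rule for the calls, unless noted: active = mean inhibition above about 50% in the one-dose retest (limit read from the data); inactive = the rest.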

SMILES	SENP6 block	SENP8 block-1	SENP7 inh	SENP1 inh	SENP8 block-2	Platelet DG rel	SENP8 conf	SENP6 confirm	SENP7 confirm	Casp3 SENP sel	SENP luc ctr
Nc1ncnc2c1ncn2[C@@H]1O[C@H](CNCc2ccccc2OC2OC(CO)C(O)C(O)C2O)[C@@H](O)[C@H]1O (stereo not given in full)	.	6	0	0	.	.	.	.	.	.	.
Cc1cc(Cl)ccc1NC(=O)c1ccc2c(c1)OCO2	-8	19	-5	-2	-10	-1	.	.	.	.	.
CCOc1ccc(/C=N/NC(=O)c2ccoc2C)cc1OC	81*	6	75*	1	64*	50*	82*	80*	93*	93*	80*
COc1cccc(-c2ccc(SCc3ccccn3)nn2)c1	2	18	80*	0	59*	11	75*	67*	92*	86*	78*
O=C(O)c1cccc(-n2cc(-c3cccc(C(F)(F)F)c3)cn2)c1	85*	22	59*	-1	78*	-2	-6	87*	97*	11	91*
COc1ccc(Cc2nc3ccc(C(=O)N(C)C(C)c4ccon4)cc3o2)cc1 (stereo not given)	-9	-3	8	2	2	4	.	.	.	.	.
Cc1nn(-c2cccc(C(F)(F)F)c2)c(Cl)c1/C=N/Nc1cccc(C(=O)O)c1	.	5	.	-2	.	-1	.	.	.	.	.
CC1(C)CC(Cc2ccc(C(=O)c3ccccc3)cc2)N(C(=O)OC(C)(C)C)N1 (stereo not given)	.	-31	.	2	.	.	.	.	.	.	.
Oc1ccc(-c2csc(Nc3ccccn3)n2)c(O)c1	71*	5	36	4	42	-8	53*	68*	89*	16	82*
Cc1c(C#N)c(O)[nH]c(=O)c1N=Nc1ccc(S(N)(=O)=O)cc1	51*	26	-20	-2	26	-5	43	38	71*	75*	52*
N/C(=N\OC(=O)c1ccc(Cl)cc1)c1[nH]ncc1Br	100*	-6	100*	3	96*	52*	98*	98*	101*	98*	98*
CC(=O)N(C)c1ccc(N=NC2C(=O)N(C(N)=S)N=C2C)cc1 (stereo not given)	2	15	80*	3	77*	0	86*	84*	97*	95*	87*
CCCC[n+]1ccc(-c2nc3ccc([N+](=O)[O-])cc3[nH]2)cc1	-31	-120	-15	-74	-9	-2	.	.	.	.	.
O=C(c1ccco1)n1c(=S)nc2ccccn21	10	-12	27	-2	-8	8	.	.	.	.	.
Oc1ccccc1-c1cc(-c2cccc(F)c2)n[nH]1	93*	10	88*	4	88*	-2	95*	95*	100*	64*	74*
COc1ccc(Cl)cc1NC(=O)CN1C(=O)C(=O)N(C2CCCC2)C1=O	.	25	.	2	.	.	.	.	.	.	.
O=C(N/N=C/c1ccncc1)c1cccs1	9	9	2	2	-14	0	.	.	.	.	.
CC(=O)[C@@H]1[C@@H]2C(=O)N(Cc3ccccc3)C(=O)[C@@H]2C2c3ccccc3C=CN21 (stereo not given in full)	23	-189	-1	-22	14	2	.	.	.	.	.
O=C(CN1CCCC1)Nc1ccccc1Sc1ccc(Cl)cc1	17	12	-8	0	1	13	.	.	.	.	.
Nc1c(C(=O)NCc2ccccc2)c2nc3ccccc3nc2n1-c1ccc2c(c1)OCO2	68*	-261	-3	-53	30	6	11	12	-3	3	0
Cc1ccc(S(=O)(=O)N2CCN(C(=O)COC(=O)CNC(=O)c3ccc(Cl)cc3Cl)CC2)cc1	-12	15	9	1	-3	-5	.	.	.	.	.
Cc1ccc(NC(=O)c2ccc(NCCN)c([N+](=O)[O-])c2)cc1	-10	13	2	2	2	-8	.	.	.	.	.
O=C(Cc1cccc(NC(=O)C2CCCN(C(=O)C3CCC3)C2)c1)Nc1ccc(C(=O)N2CCCCC2)cc1 (stereo not given)	.	8	.	-1	.	.	.	.	.	.	.
COc1cccc(Cn2c(N)c(C#N)c3nc4ccccc4nc32)c1OC	85*	-380	26	-42	38	-1	-19	-11	-8	-9	-7
Oc1ccccc1C=NN=C1c2ccccc2-c2ccccc21	.	22	.	4	.	.	.	.	.	.	.
SMILES	SENP6 block	SENP8 block-1	SENP7 inh	SENP1 inh	SENP8 block-2	Platelet DG rel	SENP8 conf	SENP6 confirm	SENP7 confirm	Casp3 SENP sel	SENP luc ctr
Cc1ccsc1/C=C1\CCc2ccccc2C1=O	94*	14	99*	0	96*	64*	100*	101*	104*	100*	96*
O=C(/C=C/c1ccccc1O)c1ccc(Cl)cc1	67*	11	-4	4	40	6	48	55*	8	12	56*
CC(C)[C@H](NC(=O)c1cccc(S(=O)(=O)N2CCOCC2)c1)C(=O)OCC(=O)Nc1cccc(Br)c1	.	16	.	1	.	.	.	.	.	.	.
COc1ccc(/C=N/Nc2ccc(C(=O)O)cc2)cc1Br	95*	-330	100*	-2	97*	68*	99*	100*	102*	98*	98*
C/C(=N/N=C/c1ccccc1O)c1ccccc1O	60*	17	86*	18	55*	-5	19	30	30	26	10
C=C(Cl)COc1ccc2c(CC)cc(=O)oc2c1	-18	-129	57*	-2	-20	.	6	6	6	3	0
COc1ccc(NC(=O)/C(C#N)=C/c2ccc(Br)o2)cc1	-2	27	66*	3	-3	6	-8	-7	4	4	-3
O=C(O)c1ccc(-c2ccc(OS(=O)(=O)c3ccccc3F)cc2)cc1	57*	14	8	-17	41	27	44	42	60*	11	6
Cc1nnc(N2C(=O)C(O)=C(C(=O)c3ccco3)C2c2ccc(C(C)(C)C)cc2)s1 (stereo not given)	86*	-35	5	54	50	52*	24	20	15	32	18
COc1c(O)ccc(/C=C(\C#N)c2nc3ccccc3[nH]2)c1[N+](=O)[O-]	54*	-22	14	-34	14	-10	27	28	59*	23	48
O=C(c1ccccc1)c1nnc(-c2ccccc2F)o1	85*	37	97*	0	90*	22	79*	96*	99*	90*	31
COc1ccc(N=Cc2c(O)c3ccccc3oc2=O)cc1	91*	-110	90*	-35	33	3	70*	74*	84*	66*	49
CCOc1ccc2oc(C(=O)Nc3nccs3)c(C)c2c1	11	-186	78*	-23	22	.	19	14	26	39	11
